Data set [1] relates to Human immunodeficiency virus 1. The data set can be described thus: Antiviral activity against Human immunodeficiency virus 1 NL4-3 infected in human MT4 cells assessed as protection against virus-induced cytopathic effect after 2 days by bright-glo luciferase reporter gene assay. The format is functional, organism-based. The gist of the method: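 MT-4 cells are infected with 200 TCID50 of HIV-1 NL4-3 over a range of compound concentrations, allowing multiple rounds of infection. After two days the medium is removed and Bright-Glo luminescence is read. […] At least triplicate; mean ± SD of at least two parallel tests.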

Data set [2] has as its system MT4. Kind of data set: Cytotoxicity against human MT4 cells assessed as reduction in cell viability after 24 hrs by CytoTox-Glo cytotoxicity assay. The class given is cell-based. Particulars: mt4, 24 h; call rule not given here. The gist of the method: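 Uninfected MT-4 cells were cultured for 1 day with various compound concentrations, in parallel with the antiviral assays. Percent viable cells was read by the CytoTox-Glo kit following the manufacturer's protocol. […] Each value was run in at least triplicate and averaged from at least four independent experiments.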

Data set [3] can be described thus: Selectivity index, ratio of CC50 for human MT4 cells to EC50 for Human immunodeficiency virus 1 NL4-3 infected in human MT4 cells. Particulars: read-out: Ratio CC50/EC50. The class given is toxicity, cell-based. The method, boiled down: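 SI is CC50/EC50, both measured in MT-4 cells. For EC50, 200 TCID50 of NL4-3 infected MT-4 cells over multiple rounds in the presence of various compound concentrations. […] CC50 came from a 1-day CytoTox-Glo viability assay on uninfected cells.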

Data set [4] concerns Human immunodeficiency virus 1. Kind of data set: Antiviral activity against Human immunodeficiency virus 1 3B infected in human MT4 cells assessed as inhibition of virus-induced cytopathic effect at 2 uM after 5 days by CellTiter-Glo assay relative to control. The class given is functional. As to conditions: MT4, 120 h.
Data set [5] deals with T1, Structural capsid protein (Human immunodeficiency virus 1, UniProt Q76129). The data set can be described thus: Binding affinity to HIV1 NL4-3 N-terminal domain capsid protein by surface plasmon resonance. The gist of the method:
(§1)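 SPR at 25°C. HIV-1 NL4-3 CA constructs are amine-coupled at 100 µg/ml in 10 mM sodium acetate, pH 5.0, onto an EDC/sulfo-NHS-activated GLH chip, then ethanolamine-capped. Compound serial dilutions in PBS, 3% DMSO, 0.005% polysorbate 20, pH 7.4 are injected at 100 µl/min with 1 min association and up to 5 min dissociation. Reference-subtracted; KD by equilibrium analysis, at least three experiments.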

Data set [6] concerns the target T1, Structural capsid protein. Kind of data set: Binding affinity to HIV1 NL4-3 monomeric capsid protein by surface plasmon resonance. The method, boiled down: as §1
Data set [7] deals with T1, Structural capsid protein. The data set can be described thus: Binding affinity to HIV1 NL4-3 hexameric capsid protein by surface plasmon resonance. The gist of the method: as §1
For data set [8], the system named is Human immunodeficiency virus 1. Kind of data set: Antiviral activity against ENV pseudotyped HIV1 B41 infected in human U87 cells expressing CD4/CCR5 measured after 48 hrs by luciferase reporter gene assay. The class given is functional, organism-based. Particulars: Human immunodeficiency virus 1, B41, U-87 MG. The gist of the method:
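Early-stage single-round assay. U87.CD4.CCR5 target cells, 1.2×10^4 cells/well, are seeded and left 24 h at 37°C. Single-round HIV-1 B41 Env-pseudotyped firefly luciferase virus, produced in HEK293T without compound, is mixed with compound or DMSO vehicle and added to the cells. After 48 h at 37°C the cells are lysed, freeze-thawed and read for luciferase. IC50 from 3 parallel tests.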

Data set [9] has as its system Human immunodeficiency virus 1. The data set can be described thus: Antiviral activity against ENV pseudotyped HIV1 B41 infected in human U87 cells expressing CD4/CCR5 pretreated with virus for 72 hrs followed by infection of cells measured after 48 hrs by luciferase reporter gene assay. The class given is functional, organism-based. Particulars: Human immunodeficiency virus 1, B41, U-87 MG. The gist of the method: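 Late-stage assay. B41 Env-pseudotyped luciferase viruses are produced in 293T cells with compound (100 μM to 0.01 μM, equal DMSO) or DMSO vehicle for 72 h at 37°C. Supernatants are clarified, filtered, freeze-thawed once, diluted ten-fold and used to infect U87.CD4.CCR5 cells for 48 h at 37°C. Lysate luciferase is normalized to virus made in vehicle-treated cells.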

Data set [10] has as its system U-87 MG. The data set can be described thus: Cytotoxicity against human U87 cells expressing CD4/CCR5. Particulars: u-87mg atcc. The class given is cell-based.
Data set [11] relates to Human immunodeficiency virus 1. The data set can be described thus: Antiviral activity against Human immunodeficiency virus 1 NL4-3 infected in human MT2 cells measured 4 to 5 days post infection by luciferase reporter gene assay. The format is functional, organism-based. Particulars: Human immunodeficiency virus 1, NL4-3, MT2.
The nature of data set [12]: Cytotoxicity against human MT2 cells after 4 days by XTT assay. The format is cell-based.
Data set [13] in a line: Therapeutic index, ratio of CC50 for human U87 cells to IC50 for ENV pseudotyped HIV1 B41 infected in human U87 cells expressing CD4/CCR5. The format is toxicity, cell-based. As to conditions: read-out: Ratio CC50/IC50.
The mark [14] stands for this setting: Human immunodeficiency virus 1, NL4-3, MT4, 48 h, read-out: EC50.

Bounds are passed on as bounds.

The text below walks through data of ChEMBL document CHEMBL4265939, “Discovery of phenylalanine derivatives as potent HIV-1 capsid inhibitors from click chemistry-based compound library” (Eur J Med Chem, 2018).

T1 sequence (Q76129 whole entry, the tested form may be a part): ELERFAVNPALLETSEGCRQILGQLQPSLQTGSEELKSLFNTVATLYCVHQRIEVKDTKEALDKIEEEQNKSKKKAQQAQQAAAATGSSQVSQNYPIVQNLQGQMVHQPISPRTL

`COc1ccc(N(C)C(=O)[C@H](Cc2ccccc2)NC(=O)c2cn(Cc3ccc([N+](=O)[O-])cc3)nn2)cc1`: the EC50 in data set [1] (setting [14]) is over 19.4 µM. The CC50 in data set [2] (read-out: CC50) is over 19.4 µM.

For `COc1ccc(N(C)C(=O)[C@H](Cc2ccccc2)NC(=O)c2cn(C3CC(n4cc(C)c(=O)[nH]c4=O)OC3CO)nn2)cc1` (some centres not stated), the EC50 in data set [1] (setting [14]) was 10.5 µM. In addition, in data set [2] (read-out: CC50), the CC50 was over 16.6 µM. Also, the selectivity ratio in data set [3] is over 1.59.

Consider `COc1ccc(N(C)C(=O)[C@H](Cc2ccccc2)NC(=O)c2cn(Cc3cccc(C#N)c3)nn2)cc1`, for which the EC50 in [1] (setting [14]) is 9.11 µM. Moreover, in [2] (read-out: CC50), the CC50 was over 21.5 µM. Moreover, the selectivity ratio in data set [3] was over 2.36.

For the compound `COc1ccc(N(C)C(=O)[C@H](Cc2ccccc2)NC(=O)Cn2nc(C(F)(F)F)c3c2CCCC3)cc1`, in [4], the inhibition at 2 µM is 100%.

On to `COc1ccc(N(C)C(=O)[C@H](Cc2ccccc2)NC(=O)c2cn(Cc3ccccc3C#N)nn2)cc1`, for which, in data set [1] (setting [14]), the EC50 was over 21.5 µM. Moreover, the CC50 in data set [2] (read-out: CC50) is over 21.5 µM.

Regarding `COc1ccc(N(C)C(=O)[C@H](Cc2ccccc2)NC(=O)c2cn(Cc3ccccc3C)nn2)cc1`, the EC50 in [1] (setting [14]) amounted to 8 µM. In addition, the CC50 in data set [2] (read-out: CC50) was over 20.7 µM. For the same compound, the selectivity ratio in [3] is over 2.58.

Consider `COc1ccc(N(C)C(=O)[C@H](Cc2ccccc2)NC(=O)c2cn(Cc3ccc(C#N)cc3)nn2)cc1`, for which the EC50 in data set [1] (setting [14]) is 8.98 µM. Also, the CC50 in [2] (read-out: CC50) is over 21.5 µM. In addition, the selectivity ratio in data set [3] is over 2.4.

For the compound `COc1ccc(N(C)C(=O)[C@H](Cc2ccccc2)NC(=O)c2cn(Cc3ccc(Cl)cc3)nn2)cc1`, in data set [1] (setting [14]), the concentration for a half-maximal effect (EC50) is over 19.8 µM. For the same compound, the CC50 in data set [2] (read-out: CC50) was over 19.8 µM.

Take `COc1ccc(N(C)C(=O)[C@H](Cc2ccccc2)NC(=O)c2cn(C[S+]([O-])c3ccccc3)nn2)cc1` (some centres not stated): in data set [1] (setting [14]), the half-maximal effective concentration (EC50) stood at 6.65 µM. Further, the CC50 in [2] (read-out: CC50) was over 19.3 µM. Besides, the selectivity ratio in data set [3] was over 2.91. The Kd in [5] is 28.2 µM; in [6], 12.7 µM; in data set [7], 93.3 µM.

In the case of `COc1ccc(N(C)C(=O)[C@H](Cc2ccccc2)NC(=O)c2cn(Cc3cccc4ccccc34)nn2)cc1`, the EC50 in data set [1] (setting [14]) is over 19.2 µM. In addition, in [2] (read-out: CC50), the CC50 is over 19.2 µM.

As to `Cc1[nH]c2ccccc2c1CC(=O)N[C@@H](Cc1ccccc1)C(=O)N(C)c1ccccc1`, the EC50 in [1] (setting [14]) turned out to be 5.95 µM. The CC50 was over 70.5 µM in [2] (read-out: CC50) and 73 µM in data set [10]. Also, the IC50 in data set [8] stood at 0.1 µM; in data set [9] it was 8.3 µM.

Take `COc1ccc(N(C)C(=O)[C@H](Cc2ccccc2)NC(=O)NS(=O)(=O)N2CCCc3ccccc32)cc1`: in data set [11], the concentration for a half-maximal effect (EC50) was 0.11 µM. In data set [12], the midpoint of cytotoxicity, the CC50 at 96 h, lay at 33.3 µM.

Consider `COc1ccc(N(C)C(=O)[C@H](Cc2ccccc2)NC(=O)c2cn(Cc3ccccc3Cl)nn2)cc1`, for which the EC50 in data set [1] (setting [14]) was over 19.8 µM. Moreover, the CC50 in data set [2] (read-out: CC50) is over 19.8 µM.

In the case of `COc1ccc(N(C)C(=O)[C@H](Cc2ccccc2)NC(=O)c2cn(Cc3cccc([N+](=O)[O-])c3)nn2)cc1`, the EC50 entry in [1] (mt4) was “Not Active”. In data set [2], the CC50 entry is recorded as “Not Active”.

With `COc1ccc(N(C)C(=O)[C@H](Cc2ccccc2)NC(=O)c2cn(CSc3ccccc3)nn2)cc1`, in data set [1] (mt4), the 50% effective concentration (EC50) entry was “Not Active”. In addition, in data set [2], the CC50 entry is “Not Active”.

Turning to `COc1ccc(N(C)C(=O)[C@H](Cc2ccccc2)NC(=O)c2cn(CS(=O)(=O)c3ccccc3)nn2)cc1`, the EC50 result in data set [1] (mt4) is “Not Active”. In data set [2] (read-out: CC50), the half-maximal cytotoxic concentration (CC50) was over 18.7 µM.

As for `COc1ccc(N(C)C(=O)[C@H](Cc2ccccc2)NC(=O)c2cn(-c3ccc4c(c3)OCO4)nn2)cc1`, the EC50 in data set [1] (setting [14]) came out at 14.9 µM. Further, the CC50 in data set [2] (read-out: CC50) is over 20 µM. Also, the selectivity ratio in [3] was over 1.34.

On to `COc1ccc(N(C)C(=O)[C@H](Cc2ccccc2)NC(=O)c2cn(Cc3ccc4ccccc4c3)nn2)cc1`, for which the EC50 in data set [1] (setting [14]) was 4.33 µM. The values for the CC50 in data set [2] (read-out: CC50) and in [10] were over 57.7 µM and 54.8 µM, respectively. Further, the results for the selectivity ratio in data set [3] and in data set [13] were over 13.3 and 2.8, respectively. In addition, the results for the Kd in data set [5], in data set [6] and in data set [7] were 32.7 µM, 14 µM and 11 µM, respectively. The figures for the 50% inhibitory concentration (IC50) in data set [8] and in data set [9] were 7 µM and 31 µM, respectively.

In the case of `COc1ccc(N(C)C(=O)[C@H](Cc2ccccc2)NC(=O)c2cn(Cc3cccc(C)c3)nn2)cc1`, the 50% effective concentration (EC50) result in [1] (mt4) is listed as “Not Active”. In addition, the CC50 result in [2] is reported as “Not Active”.

`COc1ccc(N(C)C(=O)[C@H](Cc2ccccc2)NC(=O)c2cn(Cc3ccc(C)cc3)nn2)cc1`: in data set [1] (mt4), the EC50 entry is recorded as “Not Active”. In [2], the cytotoxic concentration (CC50) entry is “Not Active”.

On to `COc1ccc(N(C)C(=O)[C@H](Cc2ccccc2)NC(=O)c2cn(Cc3cccc(Cl)c3)nn2)cc1`, for which the EC50 entry in data set [1] (mt4) is “Not Active”. Moreover, the CC50 result in data set [2] is given as “Not Active”.

Take `COc1ccc(N(C)C(=O)[C@H](Cc2ccccc2)NC(=O)c2cn(Cc3ccccc3[N+](=O)[O-])nn2)cc1`: the EC50 in data set [1] (setting [14]) was determined as 10.2 µM. The CC50 in [2] (read-out: CC50) was over 19.4 µM. The selectivity ratio in data set [3] was over 1.91.

Consider `COC(=O)c1cccc(-n2cc(C(=O)N[C@@H](Cc3ccccc3)C(=O)N(C)c3ccc(OC)cc3)nn2)c1`, for which the concentration for a half-maximal effect (EC50) in [1] (setting [14]) was 6.91 µM. Also, the CC50 in data set [2] (read-out: CC50) was over 19.5 µM. Besides, the selectivity ratio in [3] is over 2.82.
